# This is a sample that favours compounds with a hit; in the whole collection about 1.8% have one here.
# Scp-1 inhibitor: inhibitors of human Scp-1 phosphatase | Q9GZU7 | Recombinant Scp1, phosphopeptide, malachite green phosphate absorbance | inhibition, % at 20 µM | actives 0.88% (n = 340,000);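 active means inhibition above about 50% at 20 µM, limit read from the data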;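 further: plate controls were DMSO wells with enzyme for no effect and wells lacking enzyme for full effect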
# Target sequence (Q9GZU7 76-261 limits assumed): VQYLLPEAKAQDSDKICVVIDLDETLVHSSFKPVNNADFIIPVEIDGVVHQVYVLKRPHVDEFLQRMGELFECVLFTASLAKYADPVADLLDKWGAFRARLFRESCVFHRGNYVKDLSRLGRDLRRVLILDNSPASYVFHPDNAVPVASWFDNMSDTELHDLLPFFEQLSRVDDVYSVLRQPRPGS
#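 Test system: SCP-1 phosphatase catalytic domain, residues 76-261; measured by: colorimetric phosphate reagent with accelerator and stabiliser, absorbance at 630 nm; timing: enzyme reaction 45 min at room temperature, colour 5 min, stabilisation 30 min; also added: Phosphorylated 17-residue peptide substrate; compound dosing: one concentration, 20 µM, with 1.0% DMSO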
# DNMT1 block: DNMT1 (human) enzyme inhibition | inhibition (reported as % activation of signal), % at 10 µM | P26358 | DNMT1 molecular beacon, Hinp1I cleavage, fluorescence | actives 0.83% (n = 360,000); in the data active means inhibition above about 50%
# STEP block: blocks human striatal-enriched tyrosine phosphatase | recombinant STEP, OMFP fluorogenic substrate, fluorescence | inhibition, % at 20 µM | actives 0.25% (n = 360,000);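 active means inhibition at 20 µM, scaled per plate between control wells, above about 37%, limit read from the data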;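 further: 0% = DMSO with enzyme and substrate and 100% = substrate only without enzyme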
#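 material = STEP tyrosine phosphatase | reagent = fluorogenic phosphatase substrate OMFP at 25 µM final | doses = single compound dose of 20 µM, 1% DMSO final | schedule = 20 min reaction, room temperature, in the dark | measured by = fluorescence, 480/540 nm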
# SUMO1 PPI mod: modulators of human SUMO1-mediated protein-protein interactions. SUMO1 binding to a labelled peptide, TR-FRET, 1 h. inhibition, % at 20 µM. actives 0.33% (n = 360,000). AID 602429; in the data active means inhibition above about 37%
# Target sequence (P63165 whole entry, looked up): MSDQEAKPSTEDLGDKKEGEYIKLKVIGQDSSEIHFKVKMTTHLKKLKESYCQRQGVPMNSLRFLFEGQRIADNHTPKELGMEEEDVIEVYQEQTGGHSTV
# LMPTP block: LMPTP (human) inhibition; P24666; recombinant LMPTP-A, OMFP fluorogenic substrate, fluorescence intensity; inhibition, % at 20 µM; actives 0.22% (n = 360,000); AID 651560;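 active means compounds that cut the enzyme signal by at least half of the control window in the single-dose screen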;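 further: plate controls were DMSO wells with enzyme plus substrate for no effect and substrate without enzyme for full effect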
# Target sequence (P24666 whole entry, looked up): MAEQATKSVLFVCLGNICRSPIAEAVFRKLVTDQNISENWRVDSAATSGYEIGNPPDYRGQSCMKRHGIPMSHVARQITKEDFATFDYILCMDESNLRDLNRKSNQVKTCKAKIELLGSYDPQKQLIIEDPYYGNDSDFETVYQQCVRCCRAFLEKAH
#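 Test system – LMPTP-A enzyme · Amount – LMPTP-A at 0.625 nM final in the reaction · Buffer or medium – Bis-Tris pH 6.0, DTT, detergent · Reagent – OMFP 400 µM · Doses – single 20 µM dose · Schedule – reaction 50 min, room temperature, dark · Detection – fluorescence intensity of OMFP turnover product · Evaluation – percent inhibition versus substrate-only and uninhibited controls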
# DNMT1 interf DR: shows spectral interference in the DNMT1 beacon assay | AID 602382 | shares compounds with DNMT1 block | 200 tested, under 10 active | molecular beacon fluorescence, spectral interference counter-screen | IC50, µM; call rule not given here
# DNMT1 confirm: confirmation of human DNMT1 inhibitors. shares compounds with DNMT1 block. DNMT1 molecular beacon HinP1I cleavage, fluorescence. inhibition, % at 10 µM. actives 8% (n = 2,300). AID 602385;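 active means average inhibition of at least 30% in the single-concentration confirmation test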
# DNMT1 interf: counter-screen for DNMT1 inhibitors: spectral interference. shares compounds with DNMT1 block. DNMT1 molecular beacon spectral interference counterscreen, fluorescence 485/520. activation (fluorescence interference), % at 10 µM. actives 1% (n = 2,300);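 active means activation of at least 30% at 10 µM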;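 further: DNMT1 catalytic domain with a HinP1I cleavage step and a FAM/dabcyl DNA beacon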
# The depositor's hits bear a star; nt = no result given; ! = not confirmed by another sample.
SMILES,Scp-1 inhibitor,DNMT1 block,STEP block,SUMO1 PPI mod,LMPTP block,DNMT1 confirm,DNMT1 interf,others
O=C(O)CCN1C(=O)/C(=C/c2ccc(-c3nc4ccccc4s3)o2)SC1=S,46,99*,70*,91*,3,47*,0,DNMT1 interf DR=>99
CCn1c2ccccc2c2cc(CN3CCN(S(=O)(=O)Cc4ccccc4)CC3)ccc21,2,60*,4,-3,7,1,3,
C[C@@H]1CN([C@@H](C)CO)C(=O)CCCn2nncc2CO[C@H]1CN(C)Cc1ccccc1,nt,6,0,5,-2,nt,nt,
COc1ccc(NC(=O)CN(C)C(=O)c2cccc(-n3cccc3)c2)cc1,nt,83*,6,19,6,8,0,
CC(C)n1c2ccccc2c2cc([N+](=O)[O-])ccc21,-12,-2,1,-8,1,nt,nt,
CC(=O)c1ccc(NC(=O)Cn2cnc(S(=O)(=O)N3CCc4ccccc43)c2)cc1,13,-2,0,-11,1,nt,nt,
CNc1cc(=O)n(C)c(=O)n1-c1ccccc1,-2,2,0,3,-1,nt,nt,
O=C(Nc1ccc(Cl)cc1)c1csc(COCCO)n1,nt,-3,-4,-2,-1,nt,nt,
Cc1ccc(C(=O)Nc2cccc(C(F)(F)F)c2)cc1NC(=O)c1nccn1C,-4,56*!,1,5,4,0,5,
COC[C@H]1CCCN1[C@@H]1CS(=O)(=O)N[C@H]1COCc1ccccc1,nt,2,-2,-2,-1,nt,nt,
CCOC(=O)N1CCN(C/C(Cl)=C/c2ccccc2)CC1,-5,7,0,4,-2,nt,nt,
CCOc1cc(/C=C2\C(=O)N(c3nc(-c4ccc(Br)cc4)cs3)N=C2c2ccccc2)ccc1O,-16,96*,4,21,10,93*,-5,DNMT1 interf DR=>99
CCOC(=O)c1c(NC(=O)CSc2nnc(C)o2)sc(C)c1C,-4,59*,4,1,-1,3,1,
CCS(=O)(=O)N1Cc2ccccc2CC1C(=O)N1CCN(c2cccc(C)c2C)CC1 (configuration not stated),-2,65*,-1,1,11,5,2,
COc1ccc(NC(=O)CSc2nc3ccccc3c3nc4ccccc4n23)cc1,3,58*,1,-1,1,5,-7,
O=C(CNC(=O)/C=C/c1ccco1)N=Nc1c(O)[nH]c2ccccc12,93*,93*,98*,105*,72*,82*,-3,DNMT1 interf DR=>99
COc1ccc(OC)c(S(=O)(=O)NC(N)=NCCc2ccccc2)c1,-1,1,0,2,-1,nt,nt,
Cc1cc(C(=O)N/N=C/c2cc(Br)c(Br)o2)n[nH]1,46,64*,18,-3,7,-1,-1,
Cc1cccc(NC(=O)CNC(=O)CN2C(=O)NC(C)(CCC(C)C)C2=O)c1C (configuration not stated),-1,2,-2,-5,-1,nt,nt,
O=C(O)CCCCN1C(=O)/C(=C\c2ccc(OCc3ccccc3)c(OCc3ccccc3)c2)SC1=S,1,81*,4,13,35,15,-2,
CC1(NC(=O)CCc2nc3sc4c(c3c(=O)[nH]2)CCCC4)CCS(=O)(=O)C1 (configuration not stated),nt,54*,4,12,18,6,-4,
Clc1ccc(-c2nc(NCCCN3CCOCC3)c3ccccc3n2)cc1,2,14,-1,5,42,nt,nt,
NC(=O)Cn1cnc2c(nnn2-c2cccc(Cl)c2)c1=O,-3,7,1,19,0,nt,nt,
Cc1ccc(NC(=O)Nc2nnc(-c3ccccc3F)s2)cc1,-9,56*,-1,1,0,4,1,
O=C(O)c1ccccc1C1=Nc2ccc(O)cc2Oc2cc(O)ccc21,0,55*,-8,6,-2,39*,45*,
C[C@H]1c2cccc(O)c2C(O)=C2C(=O)C3(O)C(O)=C(C(N)=O)C(=O)[C@@H](N(C)C)[C@@H]3[C@@H](O)[C@@H]21 (some centres not stated),-14,-2,-2,1,1,nt,nt,

# Bioassay records from PubChem.
